Experiment [1] deals with Von Hippel-Lindau disease tumor suppressor/Elongin B/Elongin C (Homo sapiens) (UniProt P40337+Q15370+Q15369). The experiment can be described thus: Binding affinity to N-terminal His6 tagged VHL (54 to 213 residues)/ELoC (17 to 112 residues)/EloB (1 to 120 residues) (unknown origin) complex expressed in Escherichia coli BL21(DE3) assessed as change in melting temperature at 1 mM by Sypro orange dye based differential scanning fluorimetric analysis. Summed up: (§1)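 Thermal shift screen with each fragment tested as a singleton. Unfolding temperature is followed with a fluorescent dye that binds preferentially to unfolded protein. For line 1 the target is VCB alone. For line 3 it is VCB preincubated with HIF-1α peptide (VCBH), which separates binders of the HIF site from binders elsewhere in the complex.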

For experiment [2], the target named is T1, von Hippel-Lindau disease tumor suppressor/Elongin-C/Elongin-B/HIF1A (Homo sapiens) (UniProt Q16665+P40337+Q15370+Q15369). The experiment is described as follows: Binding affinity to N-terminal His6 tagged VHL (54 to 213 residues)/ELoC (17 to 112 residues)/EloB (1 to 120 residues)/HIF-1alpha (unknown origin) complex expressed in Escherichia coli BL21(DE3) assessed as change in melting temperature at 1 mM by Sypro orange dye based differential scanning fluorimetric analysis. Summed up: as §1

Experiment [3] has as its target Von Hippel-Lindau disease tumor suppressor/Elongin B/Elongin C (Homo sapiens, UniProt P40337). The experiment can be described thus: Binding affinity to N-terminal His6 tagged VHL (54 to 213 residues)/ELoC (17 to 112 residues)/EloB (1 to 120 residues) (unknown origin) complex expressed in Escherichia coli BL21(DE3) assessed as dissociation constant by ITC method.

For experiment [4], the target named is T1, von Hippel-Lindau disease tumor suppressor/Elongin-C/Elongin-B/HIF1A (Homo sapiens). The experiment can be described thus: Binding affinity to N-terminal His6 tagged VHL (54 to 213 residues)/ELoC (17 to 112 residues)/EloB (1 to 120 residues)/HIF-1alpha (unknown origin) complex expressed in Escherichia coli BL21(DE3) assessed as change in melting temperature at 1 mM in presence of DEALA-Hyp-YIPMDDDFQLRSF by differential scanning fluorimetry.

Consider `OCc1ccc(-n2cccc2)cc1`, for which the ΔTm in experiment [1] and in experiment [2] was > 0.5 °C each time. Also, in experiment [3], the Kd is 5 mM.

For `COC(=O)c1cc2occc2[nH]1`, the shift in melting temperature (ΔTm) in experiment [1] is > 0.5 °C; in experiment [2], > 0.5 °C; in experiment [4] it was 0.7 °C.

As to `O=C1CCSc2ccc(Cl)cc21`, the thermal shift (ΔTm) in experiment [1] is > 0.5 °C; in experiment [2], > 0.5 °C; in experiment [4], 1.2 °C. The dissociation constant Kd in experiment [3] stood at 6.7 mM.

The values are drawn from ChEMBL document CHEMBL4229472, “Surface Probing by Fragment-Based Screening and Computational Methods Identifies Ligandable Pockets on the von Hippel-Lindau (VHL) E3 Ubiquitin Ligase” (J Med Chem, 2018).
